Legend:
Hepatitis C virus = experiment: Antiviral activity against Hepatitis C virus genotype 1b infected in human HuH5.2 cells after 72 hrs by luciferase reporter gene assay; type: functional, cell-based, Hepacivirus hominis
In short: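 Huh 5-2 cells with genotype 1b I389luc-ubi-neo/NS3-3'/5.1 subgenomic replicon, seeded 6 500 cells/well in DMEM/10% FCS without Geneticin, overnight 37 °C. Compound (DMSO stock diluted in medium) in 1:5 four-step or 1:2 eight-step series, 72 h. Cells PBS-washed, lysed 5 min, luciferase luminescence read, converted to % untreated control; EC50 from dose-response curve, mean of ≥2 independent experiments.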

[1] = Cytotoxicity against human HuH5.2 cells assessed as reduction in metabolic activity after 72 hrs by MTS assay; type: toxicity, cell-based, Huh-5-2; settings: HuH5.2 cells
In short: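 Run in parallel with the replicon assay: Huh 5-2 replicon cells, 6 500 cells/well, compound series for 72 h at 37 °C, 5% CO2. Medium then replaced with 5% MTS in phenol red-free medium for 1.5 h. Absorbance at 498 nm expressed as % untreated cells; CC50 from dose-response curve as 50% reduction in metabolic activity, mean of ≥2 experiments.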

[2] = Selectivity index, ratio of CC50 for human HuH5.2 cells to EC50 for hepatitis C virus genotype 1b infected in human HuH5.2 cells; type: toxicity, cell-based; settings: HuH5.2 cells, read-out: Ratio CC50/EC50
In short: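 Ratio of CC50 (MTS metabolic read-out, 72 h) to EC50 (replicon luciferase read-out, 72 h), both measured in parallel on Huh 5-2 genotype 1b replicon cells.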

[3] = Inhibition of Hepatitis C virus genotype 1b (con1) full length C-terminal His-tagged NS3 helicase expressed in Escherichia coli Rosette(DE3) assessed as inhibition of 5'-Cy5/3'-IAbRQ-labeled DNA unwinding activity by molecular beacon assay; set-up: species or system Hepatitis C virus (isolate Con1)
In short: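 Molecular beacon unwinding assay: 25 mM MOPS pH 6.5, 1.25 mM MgCl2, 5% DMSO, 5 µg/ml BSA, 0.01% Tween20, 0.05 mM DTT, 5 nM fluorescent DNA substrate, 12.5 nM NS3h, 1 mM ATP.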

[4] = Hepatitis C virus, genotype 1b, Huh-5-2, 72 h

SMILES	EC50 (Hepatitis C virus; [4])	EC90 (Hepatitis C virus; [4])	IC50 [3]	EC50 (Hepatitis C virus)	EC90 (Hepatitis C virus)	CC50 at 72 h [1]	selectivity ratio [2]
O=C(NNc1ncnc2sc3c(c12)CCCC3)c1ccccn1	1.47 µM	0.819 µM	> 1000 µM	–	–	7.75 µM	5.27
O=C(NNc1ncnc2sccc12)c1cnccn1	0.851 µM	2.28 µM	> 1000 µM	–	–	233 µM	274
C/C(=N\Nc1ncnc2sc3c(c12)CCC3)c1cc(O)ccc1O	17.8 µM	17.6 µM	–	–	–	> 367 µM	> 20.6
C/C(=N\Nc1ncnc2sc3c(c12)CCCC3)c1nc2ccccc2[nH]1	2.42 µM	7.06 µM	> 1000 µM	–	–	37.3 µM	15.4
c1cnc2c(Nc3ncnc4sc5c(c34)CCCC5)cccc2c1	186 µM	> 100 µM	–	–	–	> 301 µM	> 1.6
CCOc1cccc(C(=O)Nc2cc(C(=O)OC)ccc2N2CCN(CC)CC2)c1	38.9 µM	–	–	–	–	61.7 µM	1.6
O=C(CCN1C(=O)c2cccc3cccc(c23)C1=O)N1CCN(Cc2ccc3c(c2)OCO3)CC1	32 µM	–	–	–	–	> 106 µM	> 3.3
O=C(NNc1ncnc2sc3c(c12)CCC3)c1cnccn1	0.0945 µM	< 0.256 µM	–	–	–	2.97 µM	31.4
O=C(NNc1ncnc2sc3c(c12)CCCC3)c1cccc(O)c1	210 µM	> 220 µM	–	–	–	> 294 µM	> 1.4
O=S(=O)(Nc1ccc(O)c(Sc2ncn[nH]2)c1)c1cccc2ccccc12	42.2 µM	–	–	–	–	> 126 µM	> 2.9
C/C(=N\Nc1ncnc2sc3c(c12)CCCC3)c1ccccc1	33.6 µM	> 310 µM	–	–	–	53.4 µM	1.6
C/C(=N\Nc1ncnc2sc3c(c12)CCCC3)c1ccc[nH]1	5.26 µM	12.8 µM	–	–	–	19.5 µM	3.7
O=C(NNc1ncnc2sc3c(c12)CCCC3)c1cccnc1	128 µM	> 307 µM	–	–	–	> 307 µM	> 2.4
C/C(=N\Nc1ncnc2sc3c(c12)CCCC3)c1cc(O)ccc1O (stereo in doubt; form 2)	–	–	–	< 2.2 µM	135 µM	> 282 µM	> 128
O=C(Nc1ccc(S(=O)(=O)O)c2ccccc12)c1ccc(C(=O)Nc2ccc(S(=O)(=O)O)c3ccccc23)cc1	> 86 µM	> 86 µM	–	–	–	> 86 µM	–
Cc1cc(O)cc(O)c1/C=N/NC(=O)COc1ccc2ccccc2c1	1.9 µM	–	–	–	–	51.9 µM	27.3
CCOc1cc(C2C(C(=O)OC)=C(C)NC3=C2C(=O)CC(c2ccc(OC)c(OC)c2)C3)ccc1O (stereo not given)	36 µM	–	–	–	–	> 101 µM	> 2.8
CC(=O)Nc1ccc(/C=C2\C=C(C(O)c3ccc(NC(C)=O)cc3)c3ccccc32)cc1 (stereo not given)	21.5 µM	–	–	–	–	48.8 µM	2.3
C/C(=N/Nc1ncnc2sccc12)c1cnccn1	5.04 µM	1.79 µM	–	–	–	9.01 µM	1.8

SMILES	EC50 (Hepatitis C virus; [4])	EC90 (Hepatitis C virus; [4])	IC50 [3]	EC50 (Hepatitis C virus)	EC90 (Hepatitis C virus)	CC50 at 72 h [1]	selectivity ratio [2]
CCc1ccc(S(=O)(=O)Nc2cc3c(C(=O)OC)c(C)oc3c3ccccc23)cc1	1.1 µM	–	–	–	–	4.7 µM	4.3
CCC[C@H](NC(=O)[C@@H]1[C@H]2CCC[C@H]2CN1C(=O)[C@@H](NC(=O)[C@@H](NC(=O)c1cnccn1)C1CCCCC1)C(C)(C)C)C(=O)C(=O)NC1CC1 [TELAPREVIR]	0.8 µM	–	–	–	–	–	58.8
C/C(=N\Nc1ncnc2sc3c(c12)CCCC3)c1cccnc1	79.4 µM	> 103 µM	–	–	–	> 309 µM	> 3.9
O=C(/C=C(/C(=O)O)c1ccccc1)Nc1ccc(N2CCN(CCO)CC2)cc1	65 µM	–	–	–	–	> 126 µM	> 0.19
NNc1ncnc2sc3c(c12)CCCC3	23.1 µM	47.4 µM	–	–	–	247 µM	10.7
CCOC(=O)c1cnc2c(ccc3ccccc32)c1Nc1ccc(C(=O)OC)cc1	10.9 µM	–	–	–	–	56.2 µM	5.2
COc1ccc(/C(C)=N/NC(=O)c2cc(O)cc(O)c2)c(OC)c1	> 151 µM	> 151 µM	–	–	–	> 151 µM	–
C/C(=N/Nc1ncnc2sc(C)c(C)c12)c1ccccc1O	0.384 µM	< 1.28 µM	–	–	–	93.6 µM	244
C/C(=N\Nc1ncnc2sc3c(c12)CCCC3)c1ccccn1	1.1 µM	3.48 µM	–	–	–	7.59 µM	6.9
COc1cc2nc(CN3CCC(C(N)=O)CC3)[nH]c(=O)c2cc1OC	> 144 µM	> 144 µM	–	–	–	> 144 µM	–
COc1ccc(C(N)=O)cc1NS(=O)(=O)c1cccc2cccnc12	> 140 µM	> 140 µM	–	–	–	> 140 µM	–
C/C(=N\Nc1ncnc2sc3c(c12)CCCC3)c1cc(Cl)ccc1Cl	9.41 µM	55.1 µM	–	–	–	> 256 µM	> 27.2
C/C(=N\Nc1ncnc2sc3c(c12)CCCC3)c1cccc(O)c1	403 µM	> 443 µM	–	–	–	> 443 µM	> 1.1
O=C(NNc1ncnc2sc3c(c12)CCCC3)c1ccco1	199 µM	–	–	–	–	230 µM	1.2
Cc1nc(NNC(=O)c2ccccn2)c2c3c(sc2n1)CCCC3	0.077 µM	0.32 µM	–	–	–	> 2.95 µM	> 38.1
COc1ccc(OC)c(/C(C)=N/Nc2ncnc3sc4c(c23)CCCC4)c1	53.6 µM	–	–	–	–	98.5 µM	1.8
C/C(=N\Nc1ncnc2sc3ccccc3c12)c1cnccn1	0.415 µM	0.858 µM	–	–	–	1.99 µM	6.4
C/C(=N\Nc1nc(C)nc2sc3c(c12)CCCC3)c1ccccc1O	115 µM	> 94.6 µM	–	–	–	> 284 µM	> 2.5

Continued, in another order:

EC50 (Hepatitis C virus; [4])	EC90 (Hepatitis C virus; [4])	IC50 [3]	EC50 (Hepatitis C virus)	EC90 (Hepatitis C virus)	SMILES	CC50 at 72 h [1]	selectivity ratio [2]
147 µM	–	–	–	–	O=C(NNc1ncnc2sc3c(c12)CCCC3)c1ccc[nH]1	160 µM	1.1
0.17 µM	–	–	–	–	C/C(=N/Nc1ncnc2sc(Cl)c(C)c12)c1ccccc1O	> 9.01 µM	> 56.1
21 µM	–	–	–	–	COc1ccc(-c2c3c(nc4sc5c(O)nc(C)nc5c24)CCC3)cc1	128 µM	6.1
> 149 µM	> 149 µM	–	–	–	O=C(N/N=C\c1cccnc1)c1cc(-c2ccc3c(c2)OCO3)n[nH]1	> 149 µM	–
> 295 µM	> 295 µM	–	–	–	C/C(=N\Nc1ncnc2sc3c(c12)CCCC3)c1ccc(O)cc1	> 295 µM	–
130 µM	> 139 µM	–	–	–	COc1cccc(C2=Nn3c(CN4CCC(C)CC4)nnc3SC2)c1	> 139 µM	> 1.1
2.75 µM	9.4 µM	–	–	–	O=C(NNc1ncnc2sccc12)c1cc(O)ccc1O	> 165 µM	> 60
12 µM	> 38.8 µM	–	–	–	O=C(NNc1ncnc2sccc12)c1ccccc1O	> 349 µM	> 27
130 µM	> 142 µM	–	–	–	COc1ccc(-c2c(C#N)c(SCC(N)=O)nc3c2CCCC3)cc1	> 142 µM	> 1.1
> 127 µM	> 127 µM	–	–	–	CCOc1ccc2sc(NS(=O)(=O)c3ccc(OC)c(OC)c3)nc2c1	> 127 µM	–
31.1 µM	–	–	–	–	O=C(NNc1ncnc2sc3c(c12)CCCC3)c1cccs1	36.7 µM	1.2
23 µM	–	–	–	–	C/C(=N\Nc1ncnc2sc3c(c12)CCCC3)c1cccs1	46 µM	2
0.832 µM	1.6 µM	–	–	–	O=C(NNc1ncnc2sc3ccccc3c12)c1ccccc1O	108 µM	130
0.461 µM	1.01 µM	–	–	–	O=C(NNc1ncnc2sc3ccccc3c12)c1ccccn1	1.54 µM	3.3
0.688 µM	< 0.839 µM	–	–	–	C/C(=N/Nc1ncnc2sc3c(c12)CCC3)c1cnccn1	1.12 µM	1.6
12.8 µM	–	–	–	–	COC(=O)c1ccc(N2C(=O)CC(S/C(=N\c3ccccc3)NCc3ccc4c(c3)OCO4)C2=O)cc1 (stereo not given)	62.6 µM	4.9
18.2 µM	–	–	–	–	C/C(=N\Nc1ncnc2sc3c(c12)CCCC3)c1ccco1	58.9 µM	3.2
34.5 µM	–	–	–	–	CCOc1cc(C)c(S(=O)(=O)N2CCN(Cc3ccc4c(c3)OCO4)CC2)cc1C	> 116 µM	> 3.4
